Measurements published in ChEMBL document CHEMBL1142065, “In vitro and in vivo activities of a new cephalosporin, FR264205, against Pseudomonas aeruginosa” (2007).
In brackets after ≈: the same amount, converted by molar mass. Activity calls are given as the source filed them. The calls are words filed in the database; no cut-off is given here.

What was measured:
Pseudomonas aeruginosa [1] = assay: Antibacterial activity against ciprofloxacin-resistant Pseudomonas aeruginosa; assay type: functional
Summary of the method: (§1)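 Agar dilution MIC per NCCLS (CLSI) M7-A7 on Mueller-Hinton agar with twofold serial drug dilutions. Inoculum 10^4 CFU per spot, aerobic incubation 18 to 20 h at 35°C. MIC is the lowest concentration preventing visible growth.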

Pseudomonas aeruginosa [2] = assay: Antibacterial activity against Pseudomonas aeruginosa; assay type: functional; summary of the method: as §1
Pseudomonas aeruginosa [3] = assay: Antibacterial activity against ceftazidime-resistant Pseudomonas aeruginosa; assay type: functional; summary of the method: as §1
Pseudomonas aeruginosa [4] = assay: Antibacterial activity against imipenem-resistant Pseudomonas aeruginosa; assay type: functional; summary of the method: as §1
Pseudomonas aeruginosa [5] = assay: Antibacterial activity against Pseudomonas aeruginosa PAO4222; assay type: functional; summary of the method: as §1
Pseudomonas aeruginosa [6] = assay: Antibacterial activity against Pseudomonas aeruginosa PAO1; assay type: functional; summary of the method: as §1
Escherichia coli [7] = assay: Antibacterial activity against Escherichia coli C600 expressing ESBL TEM5; assay type: functional
Summary of the method: (§2)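 MIC by agar dilution (CLSI M7-A7) on Mueller-Hinton agar with twofold serial drug dilutions; 10^4 CFU spotted per spot; aerobic incubation 18 to 20 h at 35°C; MIC read as lowest concentration preventing visible growth.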

Escherichia coli [8] = assay: Antibacterial activity against Escherichia coli C600 expressing ESBL TEM7; assay type: functional; summary of the method: as §2
Escherichia coli [9] = assay: Antibacterial activity against Escherichia coli C600 expressing ESBL SHV3; assay type: functional; summary of the method: as §2
Escherichia coli [10] = assay: Antibacterial activity against Escherichia coli C600 expressing ESBL TEM6; assay type: functional; summary of the method: as §2
Escherichia coli [11] = assay: Antibacterial activity against Escherichia coli C600 expressing ESBL SHV4; assay type: functional; summary of the method: as §2
Escherichia coli [12] = assay: Antibacterial activity against Escherichia coli C600; assay type: functional; summary of the method: as §2
Escherichia coli [13] = assay: Antibacterial activity against Escherichia coli C600 expressing OXA1; assay type: functional; summary of the method: as §2
Pseudomonas aeruginosa [14] = assay: Efficacy against Pseudomonas aeruginosa 93 pulmonary infection in mouse assessed as reduction in bacterial counts at 10 mg/kg, sc; assay type: functional, organism-based; set-up: dose 10 mg/kg
Summary of the method: (§3)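 Male ICR mice (4 weeks), made neutropenic with cyclophosphamide 200 mg/kg ip 4 days before infection. Under pentobarbital anesthesia (50 mg/kg iv) they were challenged intranasally with 3.30 log10 CFU of strain 93, grown on tryptic soy agar 35°C 20 h and suspended in saline. Dosed sc twice daily for 3 days from 3 h post-infection. Lung viable counts taken the day after last dose; 6 mice/dose.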

Escherichia coli [15] = assay: Antibacterial activity against Escherichia coli C600 expressing ESBL TEM8; assay type: functional; summary of the method: as §2
Pseudomonas aeruginosa [16] = assay: Antibacterial activity against Pseudomonas aeruginosa KG4001 producing MexEF-OprN efflux pump; assay type: functional; summary of the method: as §1
Escherichia coli [17] = assay: Antibacterial activity against Escherichia coli C600 expressing ESBL SHV2; assay type: functional; summary of the method: as §2
Pseudomonas aeruginosa [18] = assay: Antibacterial activity against Pseudomonas aeruginosa 93; assay type: functional; summary of the method: as §2
Escherichia coli [19] = assay: Antibacterial activity against Escherichia coli C600 expressing ESBL OXA2; assay type: functional; summary of the method: as §2
Pseudomonas aeruginosa [20] = assay: Antibacterial activity against Pseudomonas aeruginosa KG2212 producing MexAB-OprM efflux pump; assay type: functional; summary of the method: as §1
Escherichia coli [21] = assay: Antibacterial activity against Escherichia coli C600 expressing ESBL CTX-M3; assay type: functional; summary of the method: as §2
Pseudomonas aeruginosa [22] = assay: Antibacterial activity against Pseudomonas aeruginosa PAO4069 expressing inducible AmpC; assay type: functional; summary of the method: as §1
Pseudomonas aeruginosa [23] = assay: Reduction in susceptibility against Pseudomonas aeruginosa PAO1 after single passage; assay type: functional, organism-based
Summary of the method: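 PAO1 passaged daily for five consecutive days in fresh Mueller-Hinton broth with twofold drug dilution series. Each next inoculum came from the tube at one-fourth the MIC. MIC change was followed across passages.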

Pseudomonas aeruginosa [24] = assay: Antibacterial activity against Pseudomonas aeruginosa PAO1456 expressing constitutive AmpC; assay type: functional; summary of the method: as §1
Escherichia coli [25] = assay: Antibacterial activity against Escherichia coli C600 expressing ESBL TEM4; assay type: functional; summary of the method: as §2
Pseudomonas aeruginosa [26] = assay: Antibacterial activity against Pseudomonas aeruginosa FP1380 expressing constitutive AmpC; assay type: functional; summary of the method: as §2
Escherichia coli [27] = assay: Antibacterial activity against Escherichia coli C600 expressing ESBL TEM9; assay type: functional; summary of the method: as §2
Escherichia coli [28] = assay: Antibacterial activity against Escherichia coli C600 expressing ESBL TEM3; assay type: functional; summary of the method: as §2
Escherichia coli [29] = assay: Antibacterial activity against Escherichia coli C600 expressing TEM2; assay type: functional; summary of the method: as §2
Pseudomonas aeruginosa [30] = assay: Efficacy against Pseudomonas aeruginosa 93 pulmonary infection in mouse assessed as reduction in bacterial counts at 2 mg/kg, sc; assay type: functional, organism-based; set-up: dose 2 mg/kg; summary of the method: as §3
Escherichia coli [31] = assay: Antibacterial activity against Escherichia coli C600 expressing SHV1; assay type: functional; summary of the method: as §2
Escherichia coli [32] = assay: Antibacterial activity against Escherichia coli C600 expressing TEM1; assay type: functional; summary of the method: as §2
Pseudomonas aeruginosa [33] = assay: Efficacy against Pseudomonas aeruginosa 93 assessed as reduction in bacterial counts in mouse urinary tract infection model at 0.5 mg/kg; assay type: functional, organism-based; set-up: dose 0.5 mg/kg; settings: Urine
Summary of the method: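 Female ICR mice (4 weeks) were denied water 1 day. Under pentobarbital anesthesia they received 4.32 log10 CFU of strain 93 via the […], which was then clamped 5 h. Dosed sc at 5 h post-challenge plus twice daily for 2 days. Bilateral kidney viable counts taken the day after last treatment; 6 mice/dose.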

Escherichia coli [34] = assay: Antibacterial activity against Escherichia coli C600 expressing ESBL CTX-M18; assay type: functional; summary of the method: as §2
Pseudomonas aeruginosa [35] = assay: Antibacterial activity against Pseudomonas aeruginosa KG4545 producing MexXY efflux pump; assay type: functional; summary of the method: as §1
Pseudomonas aeruginosa [36] = assay: Antibacterial activity against Pseudomonas aeruginosa KG3056 producing MexCD-OprJ efflux pump; assay type: functional; summary of the method: as §1
Pseudomonas aeruginosa [37] = assay: Antibacterial activity against Pseudomonas aeruginosa 22029 expressing metallo beta lactamase; assay type: functional; summary of the method: as §1

O=C(O)c1cn(C2CC2)c2cc(N3CCNCC3)c(F)cc2c1=O [CIPROFLOXACIN]
MIC50 (Pseudomonas aeruginosa [1]): 8 µg/mL (≈ 24.1 µM)
MIC90 (Pseudomonas aeruginosa [1]): 64 µg/mL (≈ 193 µM)
MIC50 (Pseudomonas aeruginosa [2]): 0.25 µg/mL (≈ 0.754 µM)
MIC90 (Pseudomonas aeruginosa [2]): 8 µg/mL (≈ 24.1 µM)
MIC50 (Pseudomonas aeruginosa [3]): 2 µg/mL (≈ 6.04 µM)
MIC90 (Pseudomonas aeruginosa [3]): 64 µg/mL (≈ 193 µM)
MIC50 (Pseudomonas aeruginosa [4]): 1 µg/mL (≈ 3.02 µM)
MIC90 (Pseudomonas aeruginosa [4]): 8 µg/mL (≈ 24.1 µM)

C[C@@H](O)[C@H]1C(=O)N2C(C(=O)O)=C(SCCNC=N)C[C@H]12 [IMIPENEM ANHYDROUS]
MIC (Pseudomonas aeruginosa [5]): 1 µg/mL (≈ 3.34 µM)
MIC (Pseudomonas aeruginosa [6]): 4 µg/mL (≈ 13.4 µM)
MIC (Escherichia coli [7]): 0.25 µg/mL (≈ 0.835 µM)
MIC (Escherichia coli [8]): 0.25 µg/mL (≈ 0.835 µM)
MIC (Escherichia coli [9]): 0.25 µg/mL (≈ 0.835 µM)
MIC (Escherichia coli [10]): 0.25 µg/mL (≈ 0.835 µM)
MIC (Escherichia coli [11]): 0.25 µg/mL (≈ 0.835 µM)
MIC (Escherichia coli [12]): 0.25 µg/mL (≈ 0.835 µM)
MIC (Escherichia coli [13]): 0.25 µg/mL (≈ 0.835 µM)
Activity (Pseudomonas aeruginosa [14]): Active
MIC (Escherichia coli [15]): 0.25 µg/mL (≈ 0.835 µM)
MIC (Pseudomonas aeruginosa [16]): 1 µg/mL (≈ 3.34 µM)
MIC (Escherichia coli [17]): 0.25 µg/mL (≈ 0.835 µM)
MIC (Pseudomonas aeruginosa [18]): 1 µg/mL (≈ 3.34 µM)
MIC (Escherichia coli [19]): 0.25 µg/mL (≈ 0.835 µM)
MIC (Pseudomonas aeruginosa [20]): 1 µg/mL (≈ 3.34 µM)
MIC (Escherichia coli [21]): 0.25 µg/mL (≈ 0.835 µM)
MIC (Pseudomonas aeruginosa [22]): 1 µg/mL (≈ 3.34 µM)
Activity (Pseudomonas aeruginosa [23]): Active
MIC50 (Pseudomonas aeruginosa [1]): 8 µg/mL (≈ 26.7 µM)
MIC90 (Pseudomonas aeruginosa [1]): 16 µg/mL (≈ 53.4 µM)
MIC (Pseudomonas aeruginosa [24]): 1 µg/mL (≈ 3.34 µM)
MIC (Escherichia coli [25]): 0.25 µg/mL (≈ 0.835 µM)
MIC (Pseudomonas aeruginosa [26]): 0.5 µg/mL (≈ 1.67 µM)
MIC50 (Pseudomonas aeruginosa [2]): 2 µg/mL (≈ 6.68 µM)
MIC90 (Pseudomonas aeruginosa [2]): 16 µg/mL (≈ 53.4 µM)
MIC (Escherichia coli [27]): 0.25 µg/mL (≈ 0.835 µM)
MIC (Escherichia coli [28]): 0.25 µg/mL (≈ 0.835 µM)
MIC (Escherichia coli [29]): 0.25 µg/mL (≈ 0.835 µM)
Activity (Pseudomonas aeruginosa [30]): Active
MIC (Escherichia coli [31]): 0.25 µg/mL (≈ 0.835 µM)
MIC50 (Pseudomonas aeruginosa [3]): 16 µg/mL (≈ 53.4 µM)
MIC90 (Pseudomonas aeruginosa [3]): 32 µg/mL (≈ 107 µM)
MIC (Escherichia coli [32]): 0.125 µg/mL (≈ 0.418 µM)
Activity (Pseudomonas aeruginosa [33]): Active
MIC (Escherichia coli [34]): 0.25 µg/mL (≈ 0.835 µM)
MIC (Pseudomonas aeruginosa [35]): 1 µg/mL (≈ 3.34 µM)
MIC (Pseudomonas aeruginosa [36]): 0.5 µg/mL (≈ 1.67 µM)
MIC (Pseudomonas aeruginosa [37]): 128 µg/mL (≈ 428 µM)
MIC (Pseudomonas aeruginosa [4]): 16 µg/mL (≈ 53.4 µM)
MIC50 (Pseudomonas aeruginosa [4]): 16 µg/mL (≈ 53.4 µM)
MIC90 (Pseudomonas aeruginosa [4]): 32 µg/mL (≈ 107 µM)
